pEC50, pIC50: −log10 of the molar value.
Columns and labels:
[1] = target: T1, PI3-kinase p110-alpha/p85-alpha (Homo sapiens, UniProt P42336); test: Inhibition of PI3K p110alpha/p85alpha; assay type: protein-complex assay
Summary of the method: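 Biochemical kinase assay following the kit manufacturer's protocol with a modified kinase buffer (50 mM HEPES pH 7.5, 3 mM MgCl2, 100 mM NaCl, 1 mM EGTA, 0.04% CHAPS, 2 mM TCEP, 0.01 mg/ml BGG); 10 nM enzyme; ATP 50 µM; values are averages of two independent experiments, each in duplicate.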

CYP1A2 = target: T2, CYP1A2 (Homo sapiens, UniProt P05177); test: Inhibition of CYP1A2 at 10 uM; assay type: ADME
T2 sequence (P05177 whole entry): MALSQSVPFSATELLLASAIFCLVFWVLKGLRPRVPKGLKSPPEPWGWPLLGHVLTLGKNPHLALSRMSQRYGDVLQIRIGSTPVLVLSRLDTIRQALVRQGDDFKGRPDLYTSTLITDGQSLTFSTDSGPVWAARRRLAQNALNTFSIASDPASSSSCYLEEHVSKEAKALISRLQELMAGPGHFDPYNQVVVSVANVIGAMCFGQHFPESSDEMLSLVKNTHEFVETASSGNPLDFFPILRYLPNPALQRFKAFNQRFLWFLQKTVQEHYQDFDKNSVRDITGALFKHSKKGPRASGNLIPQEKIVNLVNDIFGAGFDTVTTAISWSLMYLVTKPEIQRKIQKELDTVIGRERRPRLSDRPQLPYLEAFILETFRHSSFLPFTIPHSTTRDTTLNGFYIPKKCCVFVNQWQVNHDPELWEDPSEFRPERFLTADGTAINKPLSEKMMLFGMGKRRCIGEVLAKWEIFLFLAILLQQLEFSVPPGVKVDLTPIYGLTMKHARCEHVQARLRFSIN
Summary of the method: (§1)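 CYP isoform panel (1A2, 2C9, 2C19, 2D6, 3A4); percent inhibition recorded at 10 µM test compound; run in duplicate by an outside contractor.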

CYP2C9 = CYP2C9 (Homo sapiens, UniProt P11712); test: Inhibition of CYP2C9 at 10 uM; assay type: ADME; summary of the method: as §1
CYP2C19 = CYP2C19 (Homo sapiens, UniProt P33261); test: Inhibition of CYP2C19 at 10 uM; assay type: ADME; summary of the method: as §1
CYP2D6 = CYP2D6 (Homo sapiens, UniProt P10635); test: Inhibition of CYP2D6 at 10 uM; assay type: ADME; summary of the method: as §1
CYP3A4 = CYP3A4 (Homo sapiens, UniProt P08684); test: Inhibition of CYP3A4 at 10 uM; assay type: ADME; summary of the method: as §1
[2] = target: T1, PI3-kinase p110-alpha/p85-alpha; test: Inhibition of PI3K p110alpha/p85alpha-mediated AKT1 phosphorylation at Ser473 in human U2OS cells; assay type: cell-based
Summary of the method: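 Endogenous phospho-Akt1 (Ser473) measured in U2OS osteosarcoma cells kept in 0.1% FBS and then serum-stimulated; read-out by cell-based ELISA with femto chemiluminescent substrate.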

[3] = Metabolic stability in human liver microsomes assessed as compound remaining at 1 uM after 30 mins
[4] = Metabolic stability in mouse liver microsomes assessed as compound remaining at 1 uM after 30 mins

T1 sequence (P27986 whole entry): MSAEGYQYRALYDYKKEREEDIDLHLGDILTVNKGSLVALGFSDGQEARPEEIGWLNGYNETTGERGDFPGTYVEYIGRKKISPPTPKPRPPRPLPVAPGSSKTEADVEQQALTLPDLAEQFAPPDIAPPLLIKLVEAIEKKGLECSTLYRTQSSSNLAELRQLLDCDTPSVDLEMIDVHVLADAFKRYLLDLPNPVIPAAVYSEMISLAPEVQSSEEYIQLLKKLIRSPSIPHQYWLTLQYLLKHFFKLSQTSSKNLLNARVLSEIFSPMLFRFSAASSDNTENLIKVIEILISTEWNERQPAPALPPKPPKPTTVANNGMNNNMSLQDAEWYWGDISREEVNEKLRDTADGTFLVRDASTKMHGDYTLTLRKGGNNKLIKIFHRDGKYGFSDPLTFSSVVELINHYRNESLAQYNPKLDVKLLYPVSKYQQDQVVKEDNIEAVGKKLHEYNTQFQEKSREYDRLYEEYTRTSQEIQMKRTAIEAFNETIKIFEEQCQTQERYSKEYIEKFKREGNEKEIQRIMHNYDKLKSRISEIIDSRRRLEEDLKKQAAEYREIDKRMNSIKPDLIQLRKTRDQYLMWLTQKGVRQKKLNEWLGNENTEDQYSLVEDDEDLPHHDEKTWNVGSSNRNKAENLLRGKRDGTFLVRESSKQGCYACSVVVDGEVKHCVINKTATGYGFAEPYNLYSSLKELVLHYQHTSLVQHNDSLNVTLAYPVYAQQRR
T1 sequence (P42336 whole entry): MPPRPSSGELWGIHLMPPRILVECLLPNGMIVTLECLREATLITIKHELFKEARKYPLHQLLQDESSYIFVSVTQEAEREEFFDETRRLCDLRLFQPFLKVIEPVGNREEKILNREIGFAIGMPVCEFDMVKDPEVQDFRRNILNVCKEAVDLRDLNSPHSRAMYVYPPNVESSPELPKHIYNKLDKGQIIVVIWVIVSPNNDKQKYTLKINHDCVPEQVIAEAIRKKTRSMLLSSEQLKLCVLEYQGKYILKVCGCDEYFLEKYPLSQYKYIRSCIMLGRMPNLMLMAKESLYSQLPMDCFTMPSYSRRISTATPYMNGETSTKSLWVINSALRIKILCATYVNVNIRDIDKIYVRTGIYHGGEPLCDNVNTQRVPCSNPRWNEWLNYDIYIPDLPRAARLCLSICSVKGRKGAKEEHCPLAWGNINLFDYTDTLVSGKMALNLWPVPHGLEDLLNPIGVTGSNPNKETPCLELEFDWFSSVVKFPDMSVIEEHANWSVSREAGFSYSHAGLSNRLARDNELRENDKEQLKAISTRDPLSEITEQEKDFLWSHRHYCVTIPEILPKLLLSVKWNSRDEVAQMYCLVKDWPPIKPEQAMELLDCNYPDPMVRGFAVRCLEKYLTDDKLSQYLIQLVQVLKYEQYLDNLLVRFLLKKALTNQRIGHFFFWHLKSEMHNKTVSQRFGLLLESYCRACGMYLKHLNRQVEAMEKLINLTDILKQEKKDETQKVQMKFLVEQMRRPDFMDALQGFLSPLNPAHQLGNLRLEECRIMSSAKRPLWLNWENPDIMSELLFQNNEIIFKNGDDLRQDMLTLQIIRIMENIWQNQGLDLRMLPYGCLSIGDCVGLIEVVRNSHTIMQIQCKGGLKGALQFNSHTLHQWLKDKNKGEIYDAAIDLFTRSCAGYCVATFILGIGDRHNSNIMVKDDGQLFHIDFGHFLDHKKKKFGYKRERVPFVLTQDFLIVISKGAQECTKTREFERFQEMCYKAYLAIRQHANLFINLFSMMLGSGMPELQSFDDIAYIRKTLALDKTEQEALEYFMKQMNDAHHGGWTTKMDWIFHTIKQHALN
CYP2C9, sequence (P11712 whole entry): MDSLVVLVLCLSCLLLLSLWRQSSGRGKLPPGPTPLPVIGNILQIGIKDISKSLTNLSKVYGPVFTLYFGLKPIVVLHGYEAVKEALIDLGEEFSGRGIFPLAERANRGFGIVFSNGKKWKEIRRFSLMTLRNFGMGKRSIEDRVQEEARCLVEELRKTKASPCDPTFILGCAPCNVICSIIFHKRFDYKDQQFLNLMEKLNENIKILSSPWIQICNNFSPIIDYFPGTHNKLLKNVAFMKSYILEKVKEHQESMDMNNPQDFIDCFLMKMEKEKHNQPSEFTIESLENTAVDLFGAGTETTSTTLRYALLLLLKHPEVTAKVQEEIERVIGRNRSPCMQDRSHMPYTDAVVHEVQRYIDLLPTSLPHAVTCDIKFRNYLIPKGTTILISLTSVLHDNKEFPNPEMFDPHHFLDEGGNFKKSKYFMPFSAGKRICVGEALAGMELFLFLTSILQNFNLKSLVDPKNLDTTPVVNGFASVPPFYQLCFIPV
CYP2D6, sequence (P10635 whole entry): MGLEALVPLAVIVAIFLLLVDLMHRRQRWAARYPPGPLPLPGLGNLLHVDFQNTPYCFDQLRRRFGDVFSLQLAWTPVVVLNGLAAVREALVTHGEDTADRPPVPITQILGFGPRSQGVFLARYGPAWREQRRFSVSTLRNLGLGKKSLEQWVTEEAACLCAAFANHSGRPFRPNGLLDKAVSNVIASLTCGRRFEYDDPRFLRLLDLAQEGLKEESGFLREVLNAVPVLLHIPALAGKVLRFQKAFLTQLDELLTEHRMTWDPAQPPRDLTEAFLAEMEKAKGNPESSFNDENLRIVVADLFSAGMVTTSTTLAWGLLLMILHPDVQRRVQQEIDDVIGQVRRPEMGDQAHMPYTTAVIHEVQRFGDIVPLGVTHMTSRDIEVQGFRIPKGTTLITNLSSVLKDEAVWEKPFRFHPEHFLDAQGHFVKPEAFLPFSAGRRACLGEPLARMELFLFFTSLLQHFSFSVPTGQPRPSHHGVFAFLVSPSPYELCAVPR
CYP2C19, sequence (P33261 whole entry): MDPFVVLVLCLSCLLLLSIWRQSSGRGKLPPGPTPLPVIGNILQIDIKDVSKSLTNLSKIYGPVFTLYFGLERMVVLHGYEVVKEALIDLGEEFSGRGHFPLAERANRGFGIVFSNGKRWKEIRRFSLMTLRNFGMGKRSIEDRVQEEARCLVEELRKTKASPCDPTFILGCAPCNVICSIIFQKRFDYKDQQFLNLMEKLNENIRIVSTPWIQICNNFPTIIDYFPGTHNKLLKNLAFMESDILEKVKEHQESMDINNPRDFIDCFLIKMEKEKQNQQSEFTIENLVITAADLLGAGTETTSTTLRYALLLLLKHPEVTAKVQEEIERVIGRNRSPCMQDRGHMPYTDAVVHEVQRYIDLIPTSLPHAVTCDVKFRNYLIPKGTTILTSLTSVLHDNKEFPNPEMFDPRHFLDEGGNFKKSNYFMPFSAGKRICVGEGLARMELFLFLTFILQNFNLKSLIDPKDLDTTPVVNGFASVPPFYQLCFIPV
CYP3A4, sequence (P08684 whole entry): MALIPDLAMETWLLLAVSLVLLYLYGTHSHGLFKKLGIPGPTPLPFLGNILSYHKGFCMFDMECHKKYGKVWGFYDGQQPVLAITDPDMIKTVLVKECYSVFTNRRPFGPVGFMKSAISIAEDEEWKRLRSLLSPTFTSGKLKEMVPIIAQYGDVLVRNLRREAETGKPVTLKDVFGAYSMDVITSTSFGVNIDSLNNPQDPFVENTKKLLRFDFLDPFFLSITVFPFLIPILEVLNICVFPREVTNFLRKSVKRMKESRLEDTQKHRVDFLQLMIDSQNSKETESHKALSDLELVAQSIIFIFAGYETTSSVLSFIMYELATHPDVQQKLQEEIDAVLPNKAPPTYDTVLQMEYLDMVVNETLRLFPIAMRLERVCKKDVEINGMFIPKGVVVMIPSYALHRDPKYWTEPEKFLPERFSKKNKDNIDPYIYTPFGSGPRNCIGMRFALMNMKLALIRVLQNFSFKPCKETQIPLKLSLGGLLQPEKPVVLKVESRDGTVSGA

Compound | pIC50 [1] | pEC50 [2] | other results
CN1CCN(Cc2cn3cc(-c4cccc(O)c4)nc(N4CCOCC4)c3n2)CC1 | 5.56 |  | 
Oc1cccc(-c2cn3c(N4CCNCC4)cnc3c(N3CCOCC3)n2)c1 | 6.05 |  | 
CS(=O)(=O)N1CCN(Cc2cc3nc(-c4cccc5[nH]ncc45)nc(N4CCOCC4)c3s2)CC1 [PICTILISIB] |  |  | inhibition at 10 µM (CYP1A2): < 25%; inhibition at 10 µM (CYP2C9): < 25%; inhibition at 10 µM (CYP2C19): < 25%; inhibition at 10 µM (CYP2D6): < 25%; inhibition at 10 µM (CYP3A4): < 25%
CS(=O)(=O)N1CCN(c2cnc3c(N4CCOCC4)nc(-c4cccc(O)c4)cn23)CC1 | 6.28 |  | 
CN1CCN(c2cnc3c(N4CCOCC4)nc(-c4cccc(O)c4)cn23)CC1 | 6.29 |  | 
CCNC(=O)c1cn2cc(-c3cccc4[nH]ncc34)nc(N3CCOCC3)c2n1 |  | 6.15 | 

The next lines start with results.

pIC50 [1] | pEC50 [2] | Compound | other results
7.46 | 6.01 | CN(C)CCNC(=O)c1cn2cc(-c3cccc4[nH]ncc34)nc(N3CCOCC3)c2n1 | 
7.30 | 6.70 | COCCNC(=O)c1cn2cc(-c3cccc4[nH]ncc34)nc(N3CCOCC3)c2n1 | remaining at 0.5 h, 1 µM [3]: 75%; remaining at 0.5 h, 1 µM [4]: 62%; inhibition at 10 µM (CYP1A2): < 25%; inhibition at 10 µM (CYP2C9): < 25%; inhibition at 10 µM (CYP2C19): < 25%; inhibition at 10 µM (CYP2D6): < 25%; inhibition at 10 µM (CYP3A4): < 25%
6.71 |  | Oc1cccc(-c2cn3ccnc3c(N3CCOCC3)n2)c1 | 
6.97 | 6.86 | NC(=O)c1cn2cc(-c3cccc4[nH]ncc34)nc(N3CCOCC3)c2n1 | 

Reference: ChEMBL document CHEMBL1955823, “Imidazo[1,2-a]pyrazines as novel PI3K inhibitors” (Bioorg Med Chem Lett, 2012)
